Source: ChEMBL document CHEMBL1139657, “Isothiazoloquinolones containing functionalized aromatic hydrocarbons at the 7-position: synthesis and in vitro activity of a series of potent antibacterial agents with diminished cytotoxicity in human cells” (Bioorg Med Chem Lett, 2006)
In brackets after ≈: the same amount, converted by molar mass.

How the values were obtained:
[1] = system: HEp-2; test: Cytotoxicity against human Hep2 laryngeal carcinoma cell line; format: functional
[2] = system: Staphylococcus aureus; test: Antimicrobial activity against Staphylococcus aureus ATCC 29213; format: functional
Method in brief: (§1)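 MIC taken as lowest concentration giving no visible bacterial growth after incubation at 37 °C for 18–24 h.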

[3] = system: Staphylococcus aureus; test: Antimicrobial activity against methicillin-resistant Staphylococcus aureus 700699; format: functional
Method in brief: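 MIC taken as the lowest compound concentration preventing visible bacterial growth after incubation at 37 °C for 18–24 h.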

[4] = system: Escherichia coli; test: Antimicrobial activity against Escherichia coli ATCC 25922; format: functional; method in brief: as §1
[5] = target: DNA gyrase (Escherichia coli, UniProt P0AES4+P0AES6); test: Inhibitory activity against wild type Escherichia coli gyrase; format: protein-complex assay
[6] = target: DNA topoisomerase 4 subunit A (Staphylococcus aureus, UniProt P0C1U9); test: Inhibitory activity against wild type Staphylococcus aureus topoisomerase 4
DNA topoisomerase 4 subunit A, sequence (P0C1U9 whole entry): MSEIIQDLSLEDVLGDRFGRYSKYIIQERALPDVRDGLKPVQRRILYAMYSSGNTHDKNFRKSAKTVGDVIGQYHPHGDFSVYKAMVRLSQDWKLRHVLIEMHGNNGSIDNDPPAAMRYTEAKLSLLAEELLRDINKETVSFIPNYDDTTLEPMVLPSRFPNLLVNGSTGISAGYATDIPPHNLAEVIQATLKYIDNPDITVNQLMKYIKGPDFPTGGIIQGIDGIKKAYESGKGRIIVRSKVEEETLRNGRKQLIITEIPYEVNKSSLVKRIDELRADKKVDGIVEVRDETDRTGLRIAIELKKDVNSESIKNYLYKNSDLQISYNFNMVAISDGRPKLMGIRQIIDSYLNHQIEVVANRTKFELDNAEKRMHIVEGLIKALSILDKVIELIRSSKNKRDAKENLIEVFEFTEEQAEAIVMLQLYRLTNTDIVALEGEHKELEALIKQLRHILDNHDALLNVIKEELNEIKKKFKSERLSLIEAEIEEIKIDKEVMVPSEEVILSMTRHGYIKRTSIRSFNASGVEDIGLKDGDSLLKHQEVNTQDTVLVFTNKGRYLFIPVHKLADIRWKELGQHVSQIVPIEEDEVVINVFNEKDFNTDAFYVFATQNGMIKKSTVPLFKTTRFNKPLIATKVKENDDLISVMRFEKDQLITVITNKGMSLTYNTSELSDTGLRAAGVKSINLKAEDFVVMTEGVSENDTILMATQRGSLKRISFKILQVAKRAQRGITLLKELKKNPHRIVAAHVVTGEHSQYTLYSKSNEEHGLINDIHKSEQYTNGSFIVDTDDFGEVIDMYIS

[7] = target: DNA topoisomerase II (Homo sapiens) (UniProt P11388+Q02880); test: Inhibitory activity against human topoisomerase 2; format: protein assay

SMILES	CC50 [1] [µM]	MIC [2] [µg/mL]	MIC [3] [µg/mL]	MIC [4] [µg/mL]	IC50 [5] [µM]	IC50 [6] [µM]	EC2 [7] [µM]
O=C(O)c1cn(C2CC2)c2cc(N3CCNCC3)c(F)cc2c1=O [CIPROFLOXACIN]	> 100	0.25 (≈ 0.754 µM)	32 (≈ 96.6 µM)	–	–	–	–
Nc1cccc(-c2cc3c(cc2F)c(=O)c2c(=O)[nH]sc2n3C2CC2)c1	> 100	0.008 (≈ 0.0218 µM)	8 (≈ 21.8 µM)	0.004 (≈ 0.0109 µM)	3.1	10	–
Nc1ccccc1-c1cc2c(cc1F)c(=O)c1c(=O)[nH]sc1n2C1CC1	46	0.03 (≈ 0.0817 µM)	64 (≈ 174 µM)	0.125 (≈ 0.34 µM)	–	–	–
COc1ccc(-c2cc3c(cc2F)c(=O)c2c(=O)[nH]sc2n3C2CC2)cc1	91	0.015 (≈ 0.0392 µM)	2 (≈ 5.23 µM)	0.125 (≈ 0.327 µM)	–	–	–
NCCc1ccc(-c2cc3c(cc2F)c(=O)c2c(=O)[nH]sc2n3C2CC2)cc1	11	0.02 (≈ 0.0506 µM)	> 64	0.06 (≈ 0.152 µM)	–	–	–
Cc1ccc(-c2cc3c(cc2F)c(=O)c2c(=O)[nH]sc2n3C2CC2)cc1N	18	0.008 (≈ 0.021 µM)	2 (≈ 5.24 µM)	0.125 (≈ 0.328 µM)	–	–	–
CC(=O)Nc1cccc(-c2cc3c(cc2F)c(=O)c2c(=O)[nH]sc2n3C2CC2)c1	–	0.004 (≈ 0.00977 µM)	64 (≈ 156 µM)	0.125 (≈ 0.305 µM)	–	–	–
COc1c(N2C[C@@H]3CCCN[C@@H]3C2)c(F)cc2c(=O)c(C(=O)O)cn(C3CC3)c12 [MOXIFLOXACIN]	> 100	0.06 (≈ 0.149 µM)	2 (≈ 4.98 µM)	0.015 (≈ 0.0374 µM)	–	–	–
Cc1cc(-c2cc3c(cc2F)c(=O)c2c(=O)[nH]sc2n3C2CC2)cc(C)c1O	–	0.001 (≈ 0.00252 µM)	2 (≈ 5.04 µM)	0.125 (≈ 0.315 µM)	–	–	–
O=c1[nH]sc2c1c(=O)c1cc(F)c(-c3cccc(C4CCCCN4)c3)cc1n2C1CC1 (stereo not given)	4	0.06 (≈ 0.138 µM)	8 (≈ 18.4 µM)	0.125 (≈ 0.287 µM)	0.7	2.7	–
O=c1[nH]sc2c1c(=O)c1cc(F)c(-c3ccc(F)cc3)cc1n2C1CC1	> 100	0.03 (≈ 0.081 µM)	32 (≈ 86.4 µM)	0.25 (≈ 0.675 µM)	–	–	–
CO/N=C1\CN(c2nc3c(cc2F)c(=O)c(C(=O)O)cn3C2CC2)CC1CN (stereo not given) [GEMIFLOXACIN]	46	0.03 (≈ 0.077 µM)	2 (≈ 5.14 µM)	0.015 (≈ 0.0385 µM)	0.5	0.3	–
O=c1[nH]sc2c1c(=O)c1cc(F)c(-c3ccc(CO)cc3)cc1n2C1CC1	25	0.004 (≈ 0.0105 µM)	4 (≈ 10.5 µM)	0.06 (≈ 0.157 µM)	0.9	41	–
N#CCc1ccc(-c2cc3c(cc2F)c(=O)c2c(=O)[nH]sc2n3C2CC2)cc1	84	0.002 (≈ 0.00511 µM)	0.5 (≈ 1.28 µM)	0.02 (≈ 0.0511 µM)	–	–	–
O=c1[nH]sc2c1c(=O)c1cc(F)c(-c3cccc(O)c3)cc1n2C1CC1	> 100	0.004 (≈ 0.0109 µM)	0.25 (≈ 0.679 µM)	0.06 (≈ 0.163 µM)	0.2	1.6	–
O=c1[nH]sc2c1c(=O)c1cc(F)c(-c3cccc(CO)c3)cc1n2C1CC1	–	0.008 (≈ 0.0209 µM)	2 (≈ 5.23 µM)	0.125 (≈ 0.327 µM)	0.5	8.2	–
O=c1[nH]sc2c1c(=O)c1cc(F)c(-c3ccccc3)cc1n2C1CC1	> 100	0.004 (≈ 0.0114 µM)	16 (≈ 45.4 µM)	0.06 (≈ 0.17 µM)	–	–	–
COc1cccc(-c2cc3c(cc2F)c(=O)c2c(=O)[nH]sc2n3C2CC2)c1	26	0.004 (≈ 0.0105 µM)	2 (≈ 5.23 µM)	0.125 (≈ 0.327 µM)	–	–	–
NC(=O)c1cccc(-c2cc3c(cc2F)c(=O)c2c(=O)[nH]sc2n3C2CC2)c1	–	0.008 (≈ 0.0202 µM)	2 (≈ 5.06 µM)	0.125 (≈ 0.316 µM)	–	–	–

SMILES	CC50 [1] [µM]	MIC [2] [µg/mL]	MIC [3] [µg/mL]	MIC [4] [µg/mL]	IC50 [5] [µM]	IC50 [6] [µM]	EC2 [7] [µM]
O=c1[nH]sc2c1c(=O)c1cc(F)c(-c3ccccc3F)cc1n2C1CC1	> 100	0.015 (≈ 0.0405 µM)	8 (≈ 21.6 µM)	0.125 (≈ 0.337 µM)	–	–	–
CC(=O)c1cccc(-c2cc3c(cc2F)c(=O)c2c(=O)[nH]sc2n3C2CC2)c1	> 100	0.004 (≈ 0.0101 µM)	2 (≈ 5.07 µM)	0.125 (≈ 0.317 µM)	–	–	–
NCc1cccc(-c2cc3c(cc2F)c(=O)c2c(=O)[nH]sc2n3C2CC2)c1	8	0.015 (≈ 0.0393 µM)	2 (≈ 5.24 µM)	0.015 (≈ 0.0393 µM)	0.1	0.2	–
N#Cc1ccccc1-c1cc2c(cc1F)c(=O)c1c(=O)[nH]sc1n2C1CC1	> 85	0.125 (≈ 0.331 µM)	> 64	2 (≈ 5.3 µM)	–	–	–
COc1c(N2CCNC(C)C2)c(F)cc2c(=O)c(C(=O)O)cn(C3CC3)c12 (stereo not given) [GATIFLOXACIN]	67	0.125 (≈ 0.333 µM)	8 (≈ 21.3 µM)	0.015 (≈ 0.04 µM)	0.5	1.2	–
O=c1[nH]sc2c1c(=O)c1cc(F)c(-c3ccc(O)cc3)cc1n2C1CC1	8	0.004 (≈ 0.0109 µM)	0.125 (≈ 0.339 µM)	0.03 (≈ 0.0814 µM)	0.8	25	15
O=c1[nH]sc2c1c(=O)c1cc(F)c(-c3cccc(F)c3)cc1n2C1CC1	96	0.004 (≈ 0.0108 µM)	1 (≈ 2.7 µM)	0.125 (≈ 0.337 µM)	1	7.2	> 150
NCC(=O)Nc1ccc(-c2cc3c(cc2F)c(=O)c2c(=O)[nH]sc2n3C2CC2)cc1	> 75	0.25 (≈ 0.589 µM)	64 (≈ 151 µM)	1 (≈ 2.36 µM)	–	–	–
N#Cc1ccc(-c2cc3c(cc2F)c(=O)c2c(=O)[nH]sc2n3C2CC2)cc1	> 100	0.03 (≈ 0.0795 µM)	16 (≈ 42.4 µM)	1 (≈ 2.65 µM)	–	–	–
NCc1ccc(-c2cc3c(cc2F)c(=O)c2c(=O)[nH]sc2n3C2CC2)cc1	4	0.03 (≈ 0.0787 µM)	8 (≈ 21 µM)	0.015 (≈ 0.0393 µM)	0.1	1.5	–
COc1cc(-c2cc3c(cc2F)c(=O)c2c(=O)[nH]sc2n3C2CC2)ccc1O	4	0.001 (≈ 0.00251 µM)	0.125 (≈ 0.314 µM)	0.06 (≈ 0.151 µM)	–	–	–
Nc1cc(-c2cc3c(cc2F)c(=O)c2c(=O)[nH]sc2n3C2CC2)ccc1F	28	0.008 (≈ 0.0208 µM)	0.5 (≈ 1.3 µM)	0.125 (≈ 0.324 µM)	0.3	10	–
N#Cc1cccc(-c2cc3c(cc2F)c(=O)c2c(=O)[nH]sc2n3C2CC2)c1	> 100	0.001 (≈ 0.00265 µM)	0.125 (≈ 0.331 µM)	0.03 (≈ 0.0795 µM)	–	–	–
O=c1[nH]sc2c1c(=O)c1cc(F)c(N3CCNCC3)cc1n2C1CC1	7	0.05 (≈ 0.139 µM)	4 (≈ 11.1 µM)	0.004 (≈ 0.0111 µM)	0.1	0.5	20
O=c1[nH]sc2c1c(=O)c1cc(F)c(-c3ccc(C4CCCCN4)cc3)cc1n2C1CC1 (stereo not given)	4	0.125 (≈ 0.287 µM)	4 (≈ 9.18 µM)	0.25 (≈ 0.574 µM)	1	2.6	–
CN(C)c1ccc(-c2cc3c(cc2F)c(=O)c2c(=O)[nH]sc2n3C2CC2)cc1	51	0.001 (≈ 0.00253 µM)	4 (≈ 10.1 µM)	0.5 (≈ 1.26 µM)	–	–	–
COc1ccccc1-c1cc2c(cc1F)c(=O)c1c(=O)[nH]sc1n2C1CC1	> 84	0.125 (≈ 0.327 µM)	32 (≈ 83.7 µM)	2 (≈ 5.23 µM)	–	–	–
Nc1ccc(-c2cc3c(cc2F)c(=O)c2c(=O)[nH]sc2n3C2CC2)cc1	34	0.004 (≈ 0.0109 µM)	0.5 (≈ 1.36 µM)	0.06 (≈ 0.163 µM)	0.3	12	–
CN(C)c1cccc(-c2cc3c(cc2F)c(=O)c2c(=O)[nH]sc2n3C2CC2)c1	> 100	0.06 (≈ 0.152 µM)	32 (≈ 80.9 µM)	2 (≈ 5.06 µM)	–	–	–
